Assay outcomes (PubChem)
Most compounds without a hit are left out; they make up all but 3.7% or so of the library.
Exocytosis inh = blocks lytic granule exocytosis; AID 651702; TALL-104 LAMP-1 surface exposure, flow cytometry; cells stimulated with thapsigargin and PMA; hit rate 0.66% among 360,000; inhibition, % at 10 µM;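 active = inhibition above about 55%, limit read from the data; inconclusive = no clear call, values can overlap the other calls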
MC4R antagonist = human MC4R antagonism in cAMP assay; MC4R-expressing cells, MTII-stimulated cAMP, LANCE TR-FRET; P32245; hit rate 0.48% among 360,000; AID 540295; inhibition, % at 6.5 µM;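 active = inhibition above its plate's cutoff, the mean of tested wells on that plate plus 3 SD, cut at about 29% in these data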;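 note: 0% = Melanotan II alone and 100% = Melanotan II plus saturating MCL0020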
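Assay system: human MC4R-expressing U2OS cells; reagent: Melanotan II stimulation of cells; dosing: 6.5 µM single dose; timing: compound 30 min, challenge 1 h, detection 1 h; signal: TR-FRET cAMP assay; replicates: one well per compound, no replicates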
EBI2 antag = blocks human EBI2 receptor beta-arrestin signaling | P32249 | EBI2 beta-arrestin recruitment, luminescence, 7a,25-OHC stimulated | inhibition, % at 5 µM | hit rate 0.81% among 360,000; in the data active = inhibition above about 38%;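 note: enzyme fragment complementation signal reports receptor beta-arrestin coupling in cells; 0% = agonist plus DMSO wells and 100% = wells without agonist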
Target sequence (P32249 whole entry, looked up, the tested form may be a part): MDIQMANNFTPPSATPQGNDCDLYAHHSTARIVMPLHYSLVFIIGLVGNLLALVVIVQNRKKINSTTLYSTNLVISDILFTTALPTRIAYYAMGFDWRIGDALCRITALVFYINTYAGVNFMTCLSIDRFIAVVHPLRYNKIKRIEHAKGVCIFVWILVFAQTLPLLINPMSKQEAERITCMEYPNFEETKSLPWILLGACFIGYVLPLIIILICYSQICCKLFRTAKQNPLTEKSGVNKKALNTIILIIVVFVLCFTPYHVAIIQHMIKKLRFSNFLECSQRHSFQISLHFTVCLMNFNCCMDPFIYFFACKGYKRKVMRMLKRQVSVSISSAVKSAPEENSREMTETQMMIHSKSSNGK
Myeloid diff 2 = compounds promoting myeloid differentiation; ER-HoxA9 myeloid progenitors, lysozyme-GFP differentiation, flow cytometry; calls only at 10 µM; hit rate 1% among 360,000; AID 624256;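 active = normalized GFP-positive differentiation at or above the plate's own cutoff, the solvent-only control mean plus 3 SD; inconclusive = no clear call, values can overlap the other calls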;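 note: cells exposed to compound for four days before flow analysis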
MC4R ag barr = human MC4R agonism via beta-arrestin. P32245. U2OS MC4R beta-arrestin complementation, luminescence; percent of melanotan II response, DMSO zero. activation, % at 8.9 µM. hit rate 0.98% among 360,000;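 active = activation above a per-plate cutoff, the mean activation of sample wells on that plate plus 3 SD, cut at about 8% in these data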
Myeloid diff = compounds promoting myeloid differentiation; shares compounds with Myeloid diff 2; ER-HoxA9 myeloid progenitors, GFP/Mac1 double-positive flow; calls only; hit rate 2% among 2,300; AID 651706;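 active = share of green or green-and-red cells above 9 and 9% in run 1 or 4 and 3% in run 2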
GFP autofluor = counter-screen for myeloid differentiation promoters: compound fluorescence. shares compounds with Myeloid diff 2. ER-HoxA9 myeloid progenitors, no estrogen, GFP autofluorescence flow cytometry; vehicle wells 0%, positive control 100%. fluorescence response, % (test concentration not listed). hit rate 7.4% among 2,300;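 active = over 5% cells positive for green fluorescent reporter, or over 2% positive for both it and APC stain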;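 note: range taken on the double positive population between DMSO and positive control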
An asterisk follows results filed as active; i = inactive; ? = inconclusive; . = no result shown; + = active, no number.

SMILES	Exocytosis inh	MC4R antagonist	EBI2 antag	Myeloid diff 2	MC4R ag barr	Myeloid diff	GFP autofluor
O=C(c1ccc(Cl)cc1)N1CCOc2ccccc21	2	-4	-2	i	0	.	.
O=C(CCNC(=O)c1ccc(Br)cc1)Nc1ccccc1N1CCOCC1	-16	7	-3	i	1	i	0
CC1(C)CC(=O)C=C(c2n[nH]nc2-c2ccccc2)C1	-4	-2	-5	i	1	.	.
c1cc(-c2cc3nc(NC4CCCCC4)ccn3n2)ccc1OCCN1CCOCC1	-13	14	2	i	-2	i	1
COc1ccc(OCC(O)Cn2c(Br)nc3c2c(=O)[nH]c(=O)n3C)cc1 (centres undefined)	6	-8	3	i	-2	.	.
C=CCOC(=O)C1=C[C@@H](c2coc3ccccc3c2=O)C[C@@H](OCCCCO)O1	3	2	-2	i	0	i	0
CCS(=O)(=O)Nc1ccc(-c2nnc(SCC(=O)OC)o2)cc1	-3	19	-4	i	0	.	.
COc1ccc(NC2CCCN(C(=O)c3ccc4[nH]c(C)c(C)c4c3)C2)cc1 (centres undefined)	-1	1	8	i	-4	.	.
COc1ccc(NC(=O)C2CCCN(S(=O)(=O)c3cccs3)C2)cc1OC (centres undefined)	-2	12	-14	+	0	i	0
O=C(N/N=C/c1cccnc1)c1cccc(NC(=O)c2ccccc2Cl)c1	-32	-1	5	+	-1	i	0
CC(OC(=O)c1cc(O)c2ccccc2c1O)C(=O)Nc1ccc(C(N)=O)cc1 (centres undefined)	2	13	-14	+	-3	i	3
COc1ccc2c(C)nc(Nc3nc(C)cc(C)n3)nc2c1	-2	0	1	i	-3	i	35*
CCOc1cc(C2NC(=O)c3ccccc3O2)ccc1OC (centres undefined)	3	6	-5	i	0	.	.
O=[N+]([O-])c1cccc(NC(=S)N2CCc3ccccc32)c1	-8	4	-2	i	0	i	1
N/C(=N\OC(=O)C12CC3CC(CC(C3)C1)C2)c1ccccc1	2	13	10	i	5	.	.
CCn1nnnc1SCC(=O)N1CCc2ccccc21	1	5	-4	i	2	.	.
Cc1ccc(C)c(-c2csc(NC(=O)C3=COCCO3)n2)c1	2	2	8	i	-2	i	0
COc1ccc(C(=O)CSc2ncnc3nc[nH]c23)cc1	-11	-8	1	+	-2	i	0
c1ccc(Nc2cccc3ccccc23)cc1	10	8	-6	i	4	i	0
CCc1cccc(NC(=O)CCCSc2nc3ccccc3[nH]2)c1	-2	0	-7	i	-1	.	.
CCc1c(C)nc2ncnn2c1NC1CCCc2ccccc21 (centres undefined)	-1	8	-1	i	5	i	0
Cc1ccc(CCNC(=O)CCS(=O)(=O)c2ccc3nc(C)sc3c2)cc1	-2	11	-3	i	2	i	0
CC1=Nc2ccc(C)c3nc(C)cc(c23)N1c1ccc(C)cc1	1	7	13	+	-1	i	0
N#Cc1ccc(C(=O)NCC2CCCCC2)cc1	-16	12	-15	i	-2	.	.
COc1ccc2nc(NC(=O)c3ccc([N+](=O)[O-])o3)sc2c1	-2	2	-10	i	-1	i	1
SMILES	Exocytosis inh	MC4R antagonist	EBI2 antag	Myeloid diff 2	MC4R ag barr	Myeloid diff	GFP autofluor
O=C(COC(=O)c1ccccc1O)Nc1cc(S(=O)(=O)N2CCCCCC2)ccc1Cl	0	3	5	i	1	.	.
CCC1c2ccc(C)n2CCN1C(=O)Nc1cc(Cl)ccc1OC (centres undefined)	-5	7	7	.	0	i	1
Cn1c(=O)c2cc(NC(=O)CCc3ccc(O)cc3)ccc2n1Cc1cccc(C(F)(F)F)c1	-2	6	-3	+	1	i	1
O=C1CN(C(=O)COc2ccc(Cl)c(Cl)c2)c2ccccc2N1	-2	17	2	i	3	.	.
CC[n+]1c(C)cc(C)n1-c1ccccc1	2	14	5	i	-1	i	0
CCn1c(C(=O)N2CCCC(C(=O)NCCCc3ccccc3)C2)cc2sccc21 (centres undefined)	0	11	27	i	1	.	.
CC1CC2(CCCCC2)Nc2c1ccc1ccccc21 (centres undefined)	-3	6	12	+	0	i	12*
Cc1cc(C(F)(F)F)nc(SCC(=O)c2cccc([N+](=O)[O-])c2)n1	-4	-6	-3	i	1	i	0
CCCC(=O)NC(=S)Nc1cc(-c2nc3ncccc3o2)ccc1C	-1	4	-12	i	-3	.	.
O=S(=O)(c1cccc(-c2nnc(SCc3ccc(Cl)cc3)o2)c1)N1CCCCC1	-4	-1	16	+	-1	i	19*
COC(=O)[C@]1(C)N[C@H](c2ccc(-c3ccc(Cl)c(Cl)c3)c(OC)c2)[C@@H]2C(=O)N(C)C(=O)[C@@H]21	-3	15	21	?	-3	.	.
COc1cccc(C=Nc2cccc3c(=O)[nH][nH]c(=O)c23)c1O	-1	12	2	+	1	i	0
COc1ccccc1OCc1ccc(C(=O)NN)cc1	0	-4	-1	i	1	i	0
COC(=O)c1ccc(OC)c(OC2CCCC2)c1	0	5	-10	i	2	i	0
CC(=O)Nc1cccc(NC(=O)CSc2nc(C3CC3)nc3ccccc23)c1	9	8	-3	i	-2	.	.
Cn1c(C(=O)N2CCCC(C(=O)NCc3cccs3)C2)cc2sccc21 (centres undefined)	0	18	19	+	-2	i	0
CC(C)CCNC(=O)C(Cc1ccccc1)NS(=O)(=O)c1ccc2c(c1)c(=O)n(C)c(=O)n2C (centres undefined)	-4	7	-12	+	0	i	0
Cc1nn(Cc2ccc([N+](=O)[O-])cc2)c(=O)n1-c1ccc(Cl)cc1	-10	12	2	+	0	i	0
Cc1nn(C(C)C(=O)NCCCN2CCCCCC2)c(=O)c2cc3sccc3n12 (centres undefined)	3	5	-6	i	0	.	.
CC1CCc2sc(C(=O)NN=C3CCCC3)cc2C1 (centres undefined)	-5	3	-5	+	2	i	0
CC(C)n1c(=O)c2ccccc2n1S(C)(=O)=O	2	.	-4	i	.	.	.
CC(=O)Nc1ccc(C2=CC(=O)C[C@H](c3ccc(Cl)cc3)C2)cc1	8	-2	39	i	-1	+	0
CCOC(=O)c1cccc(NC(=O)c2ccc(-n3cnnn3)cc2)c1	-2	-2	1	i	0	.	.
